Activity calls are given as the source filed them.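 How the source made its calls, unless noted: active means duplicate-averaged activation above buffer control mean plus 5 SD of those controls; inactive means the rest.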
System: not listed separately
Experiment: nonspecific flux increase, KCNQ1-free cells – parental CHO cells, counter-screen for KCNQ1 potentiator project (AID 493006)
Details: parental CHO-K1 cells, FluxOR thallium flux, at 10 µM; hits give high values
Method in brief: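 Assay system: Untransfected host CHO-K1 cells with FluxOR thallium dye | Probe or stimulus: Potassium/thallium depolarization pulse | Schedule: Overnight 37 °C plating, 90 min RT dye, 20 min compound | Detection: Kinetic thallium-flux fluorescence | Read-out: Max-minus-min fluorescence over baseline, percent of buffer-to-R-L3 span | Benchmarks: Low control buffer, high control R-L3 activator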

Structure (SMILES)	outcome
S=c1[nH]cnc2scc(-c3ccc(Br)cc3)c12	inactive
CCc1ccc(-c2ccc3nnc(SC)n3n2)cc1	inactive
S=c1nc[nH]c2c1sc1nc(N3CCOCC3)c3c(c12)CCCC3	inactive
CC(C)(C)c1ccc(-n2nc(C#N)c(Cl)cc2=O)cc1	inactive
Cc1ccc(C)c(/C=N/n2cc(-c3ccccc3)[nH]c2=S)c1	inactive
Cc1cc(NC(=O)CSCC(=O)OC(C)C(=O)N(C)Cc2ccccc2)no1 (stereo not drawn)	inactive
CCOc1ccc(OCCCN(C)C)cc1	inactive
O=C(NC(=S)Nc1cccc([N+](=O)[O-])c1)c1ccco1	inactive
Cc1nc(=S)c2c([nH]1)-c1ccccc1CC21CCCCC1	inactive
NC(=O)c1ccsc1NC(=O)COC(=O)Cc1ccsc1	inactive
CCOC(=O)N/C(N)=N/c1nc2ccccc2s1	inactive
CCOC(=O)CSC(=S)NC(=O)c1ccc(OC)cc1	inactive
O=C(CC1(O)C(=O)N(Cc2ccccc2)c2ccccc21)c1ccncc1 (stereo not drawn)	inactive
COC(=O)N/N=C/c1cc(C)n(-c2ccc(F)cc2)c1C	inactive
CSCC(C)N1CCC(n2nccc2NC(=O)CCOc2ccccc2)CC1 (stereo not drawn)	inactive
S=c1[nH]nc(C2CCCCC2)n1/N=C/c1cccc(Cl)c1Cl	inactive
CCC(C)NCC(=O)Nc1sc2c(c1C(N)=O)CCC2 (stereo not drawn)	inactive
COc1cccc(NC(=S)N/N=C2/CCCCc3ccccc32)c1	inactive
COc1ccc(C(=O)NC(=S)N(C)C2CCCCC2)cc1Br	inactive
Cc1cccc(C(=O)O/N=C(\N)c2cccc([N+](=O)[O-])c2)c1	inactive

Structure (SMILES)	outcome
CCSc1nnc(-c2ccncc2)n1Cc1ccccc1	inactive
Cc1ccc(NC(=O)Nc2ccc3c(c2)CCC3)cc1	inactive
N/C(=N\OC(=O)c1cccc2ccccc12)c1ccc(Br)cc1	inactive
NNc1nc2c(F)cc(F)cc2s1	inactive
S=c1[nH]c(-c2ccccc2)cn1/N=C/c1ccc(Br)cc1	inactive
CCCc1cc(=O)[nH]c(SCC(=O)Nc2ccc(Br)cc2Br)n1	inactive
O=C(CSc1nnc(-c2ccco2)o1)Nc1cccc([N+](=O)[O-])c1	inactive
Cc1ccc(-n2ncc3c(=O)n(CC(=O)N4CCN(c5ccccc5F)CC4)cnc32)cc1C	inactive
O=C(O)c1cc2cc(F)ccc2[nH]1	inactive
COc1ccc(-c2cc(-c3ccccc3)c(C#N)c(=S)[nH]2)cc1	inactive
COc1cc(/C=C2\C(=O)N(CCC#N)N=C2C)c(Br)cc1OC(C)C	inactive
COC(=O)C1=C(C)Nc2nc(-c3ccccc3)nn2C1c1ccc(C)o1 (stereo not drawn)	inactive
CCOC(=O)c1sc(NC(=S)NC(=O)c2ccccc2)nc1C	inactive
CCOc1ccc(NC(=O)c2ccc(N)cc2)cc1	inactive
NC(=O)CN1C(=O)NC2(CCOc3ccccc32)C1=O (stereo not drawn)	inactive
Cc1cccc(/N=C/c2sc3ccccc3c2O)n1	inactive
CCN1CCN(c2ccc(S(=O)(=O)N3CCCC3)cn2)CC1	inactive
CN(CC(=O)NCc1ccccc1Cl)CC(=O)Nc1cccc(F)c1	inactive
COc1ccc(OC)c(NC(=S)N2CCC(C(O)(c3ccccc3)c3ccccc3)CC2)c1	inactive

Target: Potassium voltage-gated channel subfamily KQT member 1 (Homo sapiens) (UniProt P51787)
Experiment: enhancement of KCNQ1 channel thallium flux – FluxOR thallium flux, CHO cells, duplicates, confirmation (AID 493007;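 active means potentiation averaged over duplicate wells exceeding buffer-only control mean by more than 3 SD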;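 on outcome: cells depolarized by a potassium plus thallium sulfate stimulus after compound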)
Details: KCNQ1 cell line, FluxOR thallium flux fluorescence, at 10 µM; hits give high values, % of reference activator effect, buffer zero
Method in brief: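 Material: KCNQ1-expressing CHO cell line; Incubation: FluxOR dye loading 90 min, compound exposure 20 min, room temperature; Detection: FluxOR Tl+ flux fluorescence, 10 s baseline plus 110 s recording; Read-out: percent activation between buffer and R-L3 responses; Control set: buffer-only wells as 0% and R-L3 activator as 100%; Replication: duplicate wells per compound.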

Sequence of Potassium voltage-gated channel subfamily KQT member 1 (Homo sapiens) (P51787 whole entry, looked up): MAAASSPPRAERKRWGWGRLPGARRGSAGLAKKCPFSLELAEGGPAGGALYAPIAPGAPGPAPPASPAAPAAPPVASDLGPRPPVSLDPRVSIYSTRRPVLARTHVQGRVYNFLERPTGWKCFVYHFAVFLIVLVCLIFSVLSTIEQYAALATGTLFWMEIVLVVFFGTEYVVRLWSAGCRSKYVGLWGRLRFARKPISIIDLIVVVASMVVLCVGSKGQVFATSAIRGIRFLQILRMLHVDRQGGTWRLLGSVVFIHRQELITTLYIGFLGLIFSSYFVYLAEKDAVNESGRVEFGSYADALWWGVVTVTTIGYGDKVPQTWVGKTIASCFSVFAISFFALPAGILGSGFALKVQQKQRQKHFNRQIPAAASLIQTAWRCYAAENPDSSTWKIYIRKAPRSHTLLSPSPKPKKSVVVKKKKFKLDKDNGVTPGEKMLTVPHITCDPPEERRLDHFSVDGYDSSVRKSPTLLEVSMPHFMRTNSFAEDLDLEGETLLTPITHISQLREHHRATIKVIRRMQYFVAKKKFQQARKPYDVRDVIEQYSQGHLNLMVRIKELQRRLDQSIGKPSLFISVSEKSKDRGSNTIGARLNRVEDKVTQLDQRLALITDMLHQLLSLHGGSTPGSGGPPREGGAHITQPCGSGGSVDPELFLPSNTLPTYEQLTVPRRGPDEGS

Structure (SMILES)	potentiation	outcome
S=c1[nH]cnc2scc(-c3ccc(Br)cc3)c12	32.5% (active)	–
CCc1ccc(-c2ccc3nnc(SC)n3n2)cc1	–	inactive
S=c1nc[nH]c2c1sc1nc(N3CCOCC3)c3c(c12)CCCC3	105% (active)	–
CC(C)(C)c1ccc(-n2nc(C#N)c(Cl)cc2=O)cc1	–	inactive
Cc1ccc(C)c(/C=N/n2cc(-c3ccccc3)[nH]c2=S)c1	24.5% (active)	–
Cc1cc(NC(=O)CSCC(=O)OC(C)C(=O)N(C)Cc2ccccc2)no1 (stereo not drawn)	28% (active)	–
CCOc1ccc(OCCCN(C)C)cc1	–	inactive
O=C(NC(=S)Nc1cccc([N+](=O)[O-])c1)c1ccco1	–	inactive
Cc1nc(=S)c2c([nH]1)-c1ccccc1CC21CCCCC1	84.5% (active)	–
NC(=O)c1ccsc1NC(=O)COC(=O)Cc1ccsc1	182% (active)	–
CCOC(=O)N/C(N)=N/c1nc2ccccc2s1	–	inactive
CCOC(=O)CSC(=S)NC(=O)c1ccc(OC)cc1	18.5% (active)	–
O=C(CC1(O)C(=O)N(Cc2ccccc2)c2ccccc21)c1ccncc1 (stereo not drawn)	27.5% (active)	–
COC(=O)N/N=C/c1cc(C)n(-c2ccc(F)cc2)c1C	–	inactive
CSCC(C)N1CCC(n2nccc2NC(=O)CCOc2ccccc2)CC1 (stereo not drawn)	–	inactive
S=c1[nH]nc(C2CCCCC2)n1/N=C/c1cccc(Cl)c1Cl	41% (active)	–
CCC(C)NCC(=O)Nc1sc2c(c1C(N)=O)CCC2 (stereo not drawn)	–	inactive
COc1cccc(NC(=S)N/N=C2/CCCCc3ccccc32)c1	26% (active)	–
COc1ccc(C(=O)NC(=S)N(C)C2CCCCC2)cc1Br	–	inactive
Cc1cccc(C(=O)O/N=C(\N)c2cccc([N+](=O)[O-])c2)c1	–	inactive

Structure (SMILES)	potentiation	outcome
CCSc1nnc(-c2ccncc2)n1Cc1ccccc1	–	inactive
Cc1ccc(NC(=O)Nc2ccc3c(c2)CCC3)cc1	–	inactive
N/C(=N\OC(=O)c1cccc2ccccc12)c1ccc(Br)cc1	–	inactive
NNc1nc2c(F)cc(F)cc2s1	–	inactive
S=c1[nH]c(-c2ccccc2)cn1/N=C/c1ccc(Br)cc1	–	inactive
CCCc1cc(=O)[nH]c(SCC(=O)Nc2ccc(Br)cc2Br)n1	–	inactive
O=C(CSc1nnc(-c2ccco2)o1)Nc1cccc([N+](=O)[O-])c1	–	inactive
Cc1ccc(-n2ncc3c(=O)n(CC(=O)N4CCN(c5ccccc5F)CC4)cnc32)cc1C	–	inactive
O=C(O)c1cc2cc(F)ccc2[nH]1	–	inactive
COc1ccc(-c2cc(-c3ccccc3)c(C#N)c(=S)[nH]2)cc1	–	inactive
COc1cc(/C=C2\C(=O)N(CCC#N)N=C2C)c(Br)cc1OC(C)C	–	inactive
COC(=O)C1=C(C)Nc2nc(-c3ccccc3)nn2C1c1ccc(C)o1 (stereo not drawn)	30% (active)	–
CCOC(=O)c1sc(NC(=S)NC(=O)c2ccccc2)nc1C	–	inactive
CCOc1ccc(NC(=O)c2ccc(N)cc2)cc1	–	inactive
NC(=O)CN1C(=O)NC2(CCOc3ccccc32)C1=O (stereo not drawn)	–	inactive
Cc1cccc(/N=C/c2sc3ccccc3c2O)n1	–	inactive
CCN1CCN(c2ccc(S(=O)(=O)N3CCCC3)cn2)CC1	–	inactive
CN(CC(=O)NCc1ccccc1Cl)CC(=O)Nc1cccc(F)c1	–	inactive
COc1ccc(OC)c(NC(=S)N2CCC(C(O)(c3ccccc3)c3ccccc3)CC2)c1	43% (active)	–
